Screening data deposited in PubChem by SRMLSC.
Only a selection was taken, and hits are over-represented in it overall.
PostGolgi yeast – growth inhibition of a yeast mutant, post-Golgi transport screen; 98,000 compounds, 0.9% hits; post-Golgi transport phenotypic cell assay; AID 739; inhibition, % at 10 µM;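 note: yeast cells grown in 1536-well plates; yeast grown about 18 h at 30C before absorbance read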
Yeast lifespan up – yeast lifespan extension; S. cerevisiae growth with nicotinamide, OD615; deaD strain in restrictive glucose medium; inhibition of the nicotinamide effect, % at 10 µM; 130,000 compounds, 0.68% hits;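 active = inhibition above a set limit, placed 3 SD over the median of all compounds, cut at about 26% in these data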;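 note: 0% = nicotinamide-treated wells and 100% = cells grown without nicotinamide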
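Buffer or medium: CSMM-D glucose medium, restrictive; test system: modified budding yeast, DeaD strain; compound: single dose 10 µM compound, 0.25% DMSO; schedule: culture preincubation 4 h, compound exposure 48 h, both 30 °C; detection: optical density (absorbance) at 615 nm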
BB579 growth dn – yeast BB579 growth reduction in restrictive medium | S. cerevisiae BB579 growth, OD615, 48 h | inhibition, % at 10 µM | 140,000 compounds, 0.51% hits | AID 804;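 active = inhibition above a set limit, 3 SD over the mean compound inhibition, cut at about 44% in these data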
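Test system: S. cerevisiae DeaD strain BB579 yeast; Medium: restrictive CSMM-D medium; Compound: one dose, 10 µM compound with 0.25% DMSO; Incubation: 4 h cell preincubation, 48 h compound exposure, 30 °C humidified; Signal: OD at 615 nm; Benchmarks: amphotericin B at 10 µg/mL as positive control.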
PostGolgi ctrl – inhibits growth of the yeast control strain | efflux-deficient yeast background strain, growth absorbance A615, 16 h | inhibition, % at 10 µM | 98,000 compounds, 5% hits | AID 738
An asterisk follows results filed as active. Cut-off read from the data, not from the text of the source, unless noted: active = inhibition above about 30%; inactive = the rest.

COc1ccc(NC(=O)c2csc3c2CCCC3)cc1 was read as PostGolgi yeast -8, Yeast lifespan up -11, BB579 growth dn -75 and PostGolgi ctrl 14.
For CO/N=C(\c1nonc1N)N1CCN(c2ccc(Cl)cc2[N+](=O)[O-])CC1 the results were PostGolgi yeast -7, Yeast lifespan up -13, BB579 growth dn -48 and PostGolgi ctrl 58*.
COc1ccc(-c2nnc(CSc3nc4ccccc4c(=O)n3C)o2)cc1OC was read as PostGolgi yeast 32*, Yeast lifespan up -10, BB579 growth dn -30 and PostGolgi ctrl 0.
Cc1ccc(C2CCN(C(=O)Nc3ccccc3)C2)cc1 (centres undefined) was read as PostGolgi yeast 7, Yeast lifespan up -34, BB579 growth dn -57 and PostGolgi ctrl 42*.
`Fc1ccc(C2=Nn3c(Cc4ccccc4F)nnc3SC2)cc1` gave PostGolgi yeast -6, Yeast lifespan up -10, BB579 growth dn -7 and PostGolgi ctrl 1.
`C=CCc1cccc2cc(C(=O)OCC(=O)c3ccccc3)c(=O)oc12` gave PostGolgi yeast -3, Yeast lifespan up -7, BB579 growth dn -2 and PostGolgi ctrl 7.
For CC(=O)c1ccc(N2CCN(C(C)C(=O)NC3CCCc4ccccc43)CC2)cc1 (centres undefined) the results were Yeast lifespan up -3 and BB579 growth dn -20.
Screening O=C(COC(=O)Cn1cnc2ccccc2c1=O)Nc1cc(Cl)ccc1[N+](=O)[O-] returned Yeast lifespan up -1 and BB579 growth dn -41.
Cc1nc(NC(=O)c2ccccc2)sc1-c1csc(Nc2ccc(Cl)cc2)n1 was read as PostGolgi yeast -7, Yeast lifespan up -17, BB579 growth dn -65 and PostGolgi ctrl 19.
`COc1ccc(N2C(=O)CC(NCc3ccc(F)cc3)C2=O)cc1` (centres undefined) gave BB579 growth dn -14.
`O=C1c2ccccc2NC(c2cnc3ccccc3n2)N1O` (centres undefined) gave PostGolgi yeast -7, Yeast lifespan up 57*, BB579 growth dn -43 and PostGolgi ctrl 5.
`Cc1cc(C(=O)Nc2nnc(-c3ccccc3)s2)no1` gave PostGolgi yeast -3, Yeast lifespan up 27*, BB579 growth dn -39 and PostGolgi ctrl 15.
Screening Cc1nc2sc(C(c3cccs3)N3CCN(c4cccc(Cl)c4)CC3)c(O)n2n1 (centres undefined) returned PostGolgi yeast -1, Yeast lifespan up -11, BB579 growth dn 7 and PostGolgi ctrl 48*.
For COc1ccc(CNC(=O)Cn2cc(C(F)(F)F)ccc2=O)cc1 the results were Yeast lifespan up 10 and BB579 growth dn -6.
For O=C(NCCc1ccccc1)C1CCCN(S(=O)(=O)c2cccs2)C1 (centres undefined) the results were PostGolgi yeast 0, Yeast lifespan up -4, BB579 growth dn -28 and PostGolgi ctrl 7.
For COc1ccc(OC)c(CN2CCN(C(=O)c3cccc4ccccc34)CC2)c1 the results were PostGolgi yeast 3, Yeast lifespan up -21, BB579 growth dn -28 and PostGolgi ctrl 34*.
`Cc1cccc(C)c1NC(=O)CN1C(=O)S/C(=C\c2cccn2C)C1=O` gave PostGolgi yeast -7, Yeast lifespan up -2, BB579 growth dn -56 and PostGolgi ctrl 15.
For O=S(=O)(/C=C/c1ccccc1)c1ccccc1 the results were PostGolgi yeast 1, Yeast lifespan up -9, BB579 growth dn -14 and PostGolgi ctrl 5.
CN1CCN(CC(=O)Nc2ccc(Oc3ccccc3)cc2)CC1 was read as PostGolgi yeast 10, Yeast lifespan up -16, BB579 growth dn -46 and PostGolgi ctrl 28.
CSc1ccccc1C(=O)Nc1nccs1 was read as PostGolgi yeast -8, Yeast lifespan up -7, BB579 growth dn -73 and PostGolgi ctrl 5.
CCOc1ccc(NCc2nc3ccccc3n2CCOc2ccccc2)cc1 was read as Yeast lifespan up 42* and BB579 growth dn 48*.
Screening Cn1c(=O)[nH]c(=O)c2c1nc(N1CCCC1)n2CCCSc1nc2ccccc2o1 returned PostGolgi yeast -6, Yeast lifespan up -18, BB579 growth dn -4 and PostGolgi ctrl 46*.
For Cc1ccc2cccnc2c1NC(=S)NC(=O)c1ccccc1 the results were PostGolgi yeast 3, Yeast lifespan up -16, BB579 growth dn -58 and PostGolgi ctrl 12.
Screening Oc1c(C=Nc2cccnc2)sc2ccccc12 returned PostGolgi yeast 3, Yeast lifespan up -16, BB579 growth dn -6 and PostGolgi ctrl 31*.
Screening CC(=O)Nc1ccc(S(=O)(=O)N/N=C/c2ccc(C)s2)cc1 returned Yeast lifespan up -2 and BB579 growth dn -20.
Screening O=C(Nc1ccc(Br)cn1)c1cccc(-c2cc3ccccc3oc2=O)c1 returned Yeast lifespan up 76* and BB579 growth dn -37.
For COc1ccccc1NC(=O)CN1CCN(CC(=O)Nc2ccc(OCc3ccccc3)cc2)CC1 the results were PostGolgi yeast -3, Yeast lifespan up -14, BB579 growth dn -29 and PostGolgi ctrl 51*.
Screening Cn1c(=O)c2c(nc(Br)n2CCSc2ncccn2)n(C)c1=O returned PostGolgi yeast 4, Yeast lifespan up -4, BB579 growth dn -26 and PostGolgi ctrl 8.
O=C(c1ccc(COc2ccccc2Br)o1)N1CCCCCC1 was read as PostGolgi yeast -1, Yeast lifespan up -7, BB579 growth dn -90 and PostGolgi ctrl 38*.
For Cn1c(COc2ccc(Cl)cc2)nnc1SCc1ncc(-c2ccccc2)o1 the results were PostGolgi yeast 21, Yeast lifespan up -9, BB579 growth dn -23 and PostGolgi ctrl 47*.
`Cc1cc(Nc2nc3ccccc3nc2Cl)n(-c2ccc([N+](=O)[O-])cc2)n1` gave PostGolgi yeast 1, Yeast lifespan up -6, BB579 growth dn -48 and PostGolgi ctrl 32*.
`CCN(CCNC(=O)CN1CCN(Cc2ccc(Cl)cc2)C1=O)c1ccccc1` gave PostGolgi yeast -2, Yeast lifespan up -6, BB579 growth dn -38 and PostGolgi ctrl 16.
O=C(N/N=C\c1cn(-c2ccccc2)nc1-c1ccccc1)c1ccc2c(c1)OCO2 was read as PostGolgi yeast -6, Yeast lifespan up -15, BB579 growth dn -56 and PostGolgi ctrl 34*.
Screening Cc1[nH]n(-c2ccccc2)c(=O)c1N=Nc1nccs1 returned PostGolgi yeast 4, Yeast lifespan up 34*, BB579 growth dn -39 and PostGolgi ctrl 3.
CCOC(=O)c1c(NC(=O)CSc2nnc(-c3ccccc3C)n2C)sc(C(C)=O)c1C was read as PostGolgi yeast -3, Yeast lifespan up -11, BB579 growth dn -66 and PostGolgi ctrl 19.
`CCn1c(SCC(=O)N2CCc3ccccc3C2)nc2sc(C)c(C)c2c1=O` gave Yeast lifespan up -4 and BB579 growth dn -26.
`CC(c1nnc(SCn2nnc3ccccc3c2=O)n1-c1ccc(Cl)cc1)N(C)C` (centres undefined) gave PostGolgi yeast 67*, Yeast lifespan up -18, BB579 growth dn 11 and PostGolgi ctrl 18.
